Bioassay records as filed in PubChem BioAssay.
AHR act – activators of human aryl hydrocarbon receptor | P35869 | AHR-responsive luciferase reporter cells, luminescence | activation, % at 5 µM | 320,000 tested, 2.5% active | AID 2796; in the data active = activation above about 47%;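 note: 0% = vehicle wells and 100% = reference agonist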
Lipid droplet – hepatic lipid droplet formation modulation. AML12 mouse hepatocytes, oleate lipid droplets, BODIPY imaging. inhibition, % at 6.5 µM. 240,000 tested, 0.4% active. AID 1656;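 active = lipid droplet intensity inhibited by at least 50%, with more than 500 cells counted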
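Technique: fluorescence imaging, 20x objective, two fields per well / Assay system: AML12 hepatocytes (mouse) / Measure: % inhibition of lipid droplet signal / Doses: 6.5 µM single-point dosing / Incubation: overnight exposure / Reagent: 100 µM oleic acid challenge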
SMARCA2 act – SMARCA2 function activation, primary screen | MG213 cells, MMTV-luciferase reporter, dexamethasone, overnight | activation, % at 9.1 µM | 370,000 tested, 1% active | AID 652017; in the data active = activation above about 7.8%;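 note: 0% = vehicle wells and 100% = reference activator wells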
SR-BI DiI-HDL act – SR-BI HDL lipid transfer activation; AID 504775; CHO ldlA[mSR-BI] cells, DiI-HDL uptake fluorescence, 3 h; 100 = double the neutral-control signal; 320,000 tested, 0.096% active; activation, % at 12.5 µM;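 active = mean replicate activation of at least 60% and every replicate at or above 60%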;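 note: 0% = median plate neutral-control signal and 100% = twice that signal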
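Test system: SR-BI-overexpressing, LDLR-lacking CHO cells. Measured by: DiI fluorescence, bottom read. Medium: Ham's F12 with 0.5% BSA, HEPES 25 mM, pH 7.4. Timing: 3 h uptake period with compound, 37 °C.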
SR-BI HDL uptake – inhibitors of mouse SR-BI mediated HDL lipid uptake. ldlA[mSR-BI] CHO cells, DiI-HDL uptake fluorescence, 3 h. 320,000 tested, 0.96% active. inhibition, % at 12.5 µM;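 active = mean replicate inhibition of at least 70% and a set share of replicates each scoring 70 or more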;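 note: 0% = median of neutral control wells and 100% = median of positive control wells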
Yeast superoxide – yeast age-related superoxide inhibition as caloric restriction mimetic; S. cerevisiae aged cells, superoxide DHE fluorescence; active compounds read low; superoxide response (% of plate mean), % at 10 µM; AID 2690; 330,000 tested, 0.18% active;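 active = superoxide response under a set limit, about three screen SD below normal, cut at about 65% in these data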;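 note: yeast aged for seven days with compound at 30 °C before DHE staining; 100% = average MFI of all compound-treated wells on the plate with controls excluded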
AHR act cf – human AHR activation, confirmation | shares compounds with AHR act | human cells, AHR-responsive luciferase reporter, luminescence | activation, % at 9 µM | 2,300 tested, 87% active | AID 2845; in the data active = activation above about 49%;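 note: HepG2 hepatoma cells carrying a DRE-driven firefly luciferase reporter; 0% = vehicle wells and 100% = reference agonist wells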
PXR counter – PXR activation, counter-screen for AHR activators | shares compounds with AHR act | cell-based PXR reporter, luciferase luminescence | activation, % at 11.6 µM | 2,300 tested, 88% active; in the data active = activation above about 11%;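 note: human hepatoma DPX-2 cells expressing full-length human PXR; 0% = DMSO and 100% = reference agonist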
Target sequence (O75469 whole entry, looked up): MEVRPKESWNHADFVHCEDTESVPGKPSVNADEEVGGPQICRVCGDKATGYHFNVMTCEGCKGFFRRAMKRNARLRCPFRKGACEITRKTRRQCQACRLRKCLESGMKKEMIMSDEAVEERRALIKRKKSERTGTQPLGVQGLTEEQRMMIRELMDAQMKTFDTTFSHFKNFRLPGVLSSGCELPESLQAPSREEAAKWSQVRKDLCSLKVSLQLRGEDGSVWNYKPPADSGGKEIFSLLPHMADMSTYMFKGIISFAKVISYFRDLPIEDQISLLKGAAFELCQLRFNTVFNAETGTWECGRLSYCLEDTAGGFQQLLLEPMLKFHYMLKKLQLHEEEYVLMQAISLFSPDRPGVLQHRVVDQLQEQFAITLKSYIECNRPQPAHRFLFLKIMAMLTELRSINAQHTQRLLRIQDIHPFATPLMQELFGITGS
* hit, by the source's call. Most compounds without a hit are left out; they make up all but 4.3% or so of the library.

What do the screens show for `S=c1[nH]c2ccccc2n1CCOc1ccccc1`?
AHR act: 96*; Lipid droplet: 2; SMARCA2 act: -1; SR-BI DiI-HDL act: -1; SR-BI HDL uptake: 1; Yeast superoxide: 105; AHR act cf: 102*; PXR counter: 77*

Results for O=[N+]([O-])c1cccc2ccc(/C=C/c3cccc(Br)c3)nc12 ?
AHR act: 175*; Lipid droplet: 10; SMARCA2 act: 0; SR-BI DiI-HDL act: -41; SR-BI HDL uptake: 41; Yeast superoxide: 105; AHR act cf: 121*; PXR counter: 25*

What do the screens show for `C=CCN(CC#CC(=C)C)Cc1ccc(OC)cc1OC`?
SMARCA2 act: -5

Results for Nc1ccccc1C(=O)NNc1c2ccccc2nc2ccccc12 ?
AHR act: 96*; Lipid droplet: 14; SMARCA2 act: -2; SR-BI DiI-HDL act: -24; SR-BI HDL uptake: 24; Yeast superoxide: 99; AHR act cf: 105*; PXR counter: 64*

Results for CCC(C)Sc1cc(-c2nc3cc(C)ccn3c2NC2CCCCC2)ccc1OC (configuration not stated) ?
AHR act: 10; SMARCA2 act: -2; SR-BI DiI-HDL act: -45; SR-BI HDL uptake: 45; Yeast superoxide: 119

Results for CCCCNC(=O)C1CCCN1C(=O)Nc1cccc(C)c1 (configuration not stated) ?
SMARCA2 act: -3

What do the screens show for `CCn1c(COc2ccc(C)cc2)nnc1SCC(=O)Nc1ccccc1-c1ccccc1`?
SMARCA2 act: -4

Results for C=CCc1cccc(/C=N/NC(=O)CNc2ccccc2)c1O ?
AHR act: 90*; Lipid droplet: -7; SMARCA2 act: -6; SR-BI DiI-HDL act: -21; SR-BI HDL uptake: 21; Yeast superoxide: 110; AHR act cf: 69*; PXR counter: 47*

How did O=C(Nc1cccnc1)Nc1cc(Cl)cc(Cl)c1 do in these assays?
AHR act: 113*; Lipid droplet: 11; SMARCA2 act: -2; SR-BI DiI-HDL act: -2; SR-BI HDL uptake: 2; Yeast superoxide: 91; AHR act cf: 62*

How did COC(=O)c1cn(CC(=O)N2CCCCCC2)c2ccccc12 do in these assays?
AHR act: 4; Lipid droplet: -5; SMARCA2 act: -2; SR-BI DiI-HDL act: -8; SR-BI HDL uptake: 8; Yeast superoxide: 103

Results for C=CCn1c(SCC(=O)Nc2ccccc2-c2ccccc2)nnc1-c1ccccc1 ?
SMARCA2 act: -6

Results for Cc1ccc(NC(=S)NNC(=O)CSc2nnc(SCc3cccc4ccccc34)s2)cc1 ?
SMARCA2 act: -2

How did CCOC(=O)c1c(C)[nH]c2c1cc(O)c1ccccc12 do in these assays?
AHR act: 12; SMARCA2 act: 3; SR-BI DiI-HDL act: -4; SR-BI HDL uptake: 4; Yeast superoxide: 114

Results for Cc1cc2cc(CNC(=S)NC3CCCCC3)ccc2[nH]1 ?
AHR act: 7; Lipid droplet: 18; SMARCA2 act: -2; SR-BI DiI-HDL act: 14; SR-BI HDL uptake: -14; Yeast superoxide: 101

What do the screens show for `C=CCN(CC=C)c1cnn(-c2nc3ccccc3[nH]2)c(=O)c1Cl`?
AHR act: -7; Lipid droplet: 4; SMARCA2 act: 8; SR-BI DiI-HDL act: 4; SR-BI HDL uptake: -4; Yeast superoxide: 111

Results for N#CC(C#N)=C1C=CC=CN1/C(=C\c1ccco1)C(=O)c1ccc(Br)cc1 ?
AHR act: 189*; Lipid droplet: -2; SMARCA2 act: -10; SR-BI DiI-HDL act: -58; SR-BI HDL uptake: 58; Yeast superoxide: 105; AHR act cf: 180*; PXR counter: 61*

Results for COc1ccc(NC(=O)c2cc3c([nH]c4ccccc43)c(C)n2)cc1 ?
AHR act: 85*; Lipid droplet: 5; SMARCA2 act: 0; SR-BI DiI-HDL act: -16; SR-BI HDL uptake: 16; Yeast superoxide: 126; AHR act cf: 88*; PXR counter: 15*

How did COc1ccc(-c2n[nH]c(=S)n2Cc2ccco2)cc1 do in these assays?
AHR act: 1; Lipid droplet: 4; SMARCA2 act: -3; SR-BI DiI-HDL act: 14; SR-BI HDL uptake: -14; Yeast superoxide: 85

How did Cc1nc2ccc(NC(=O)c3oc4ccc(F)cc4c3C)cc2s1 do in these assays?
AHR act: 86*; SR-BI DiI-HDL act: -15; SR-BI HDL uptake: 15; Yeast superoxide: 123; AHR act cf: 121*; PXR counter: 20*

How did CCCCCn1nnnc1C1(C)Cn2nccc2C(=O)N1Cc1ccco1 (configuration not stated) do in these assays?
SMARCA2 act: 0

What do the screens show for `CC(C)c1ccc(OCCCN2CCC(C(O)(c3ccccc3)c3ccccc3)CC2)cc1`?
SMARCA2 act: -5

How did O=C(Cc1cn(Cc2ccccc2)c2ccccc12)Nc1ccc(Nc2cccnc2)c(Br)c1 do in these assays?
SMARCA2 act: -4

How did CCOC(=O)[C@@]12CCC3=C1N(CCC3)C(=O)[C@H](CC(=O)NCCCCc1ccccc1)C2 do in these assays?
SMARCA2 act: -2

Results for c1ccc(-c2csc(=Nc3cccnc3)n2CC2CCCO2)cc1 (configuration not stated) ?
AHR act: 80*; Lipid droplet: -10; SMARCA2 act: -3; SR-BI DiI-HDL act: -14; SR-BI HDL uptake: 14; Yeast superoxide: 95; AHR act cf: 55*; PXR counter: 97*

How did NNc1nc2sc3c(c2c(=O)[nH]1)CCc1ccccc1-3 do in these assays?
AHR act: 133*; Lipid droplet: 7; SMARCA2 act: 0; SR-BI DiI-HDL act: -3; SR-BI HDL uptake: 3; Yeast superoxide: 109; AHR act cf: 78*

Results for Cc1nn(Cc2ccc(F)cc2)c2sc(C(=O)Nc3nccs3)cc12 ?
AHR act: 96*; Lipid droplet: -33; SMARCA2 act: -4; SR-BI DiI-HDL act: -42; SR-BI HDL uptake: 42; Yeast superoxide: 103; AHR act cf: 109*; PXR counter: 38*
